Here are results for nine compounds from paper PMC6437634 (Acta Pharmaceutica Sinica. B, 2018).

What is called IC50 is the concentration needed to halve the response being measured. A low value points to greater potency. As usually defined, the inhibition is how much of the control response was suppressed. By microsomal CLint is commonly meant the capacity of the preparation to metabolise the compound, expressed as a volume cleared per time. High values mean rapid turnover, low ones slow turnover.

SMILES strings stand for the structures.

One data set has as its target FGFR1 kinase (Homo sapiens, UniProt P11362). As to the kind of experiment: ELISA kinase assay FGFR1. It is filed as biochemical. (In general: An ELISA detects its analyte on a solid surface through an enzyme-linked reagent.)
Another data set deals with CYP3A4 (Homo sapiens, UniProt P08684). As to the kind of experiment: CYPs direct inhibition CYP3A4. It counts as in vitro ADME. Particulars: liver microsomes, pH 7.4.
Chain of CYP3A4 (P08684 whole entry): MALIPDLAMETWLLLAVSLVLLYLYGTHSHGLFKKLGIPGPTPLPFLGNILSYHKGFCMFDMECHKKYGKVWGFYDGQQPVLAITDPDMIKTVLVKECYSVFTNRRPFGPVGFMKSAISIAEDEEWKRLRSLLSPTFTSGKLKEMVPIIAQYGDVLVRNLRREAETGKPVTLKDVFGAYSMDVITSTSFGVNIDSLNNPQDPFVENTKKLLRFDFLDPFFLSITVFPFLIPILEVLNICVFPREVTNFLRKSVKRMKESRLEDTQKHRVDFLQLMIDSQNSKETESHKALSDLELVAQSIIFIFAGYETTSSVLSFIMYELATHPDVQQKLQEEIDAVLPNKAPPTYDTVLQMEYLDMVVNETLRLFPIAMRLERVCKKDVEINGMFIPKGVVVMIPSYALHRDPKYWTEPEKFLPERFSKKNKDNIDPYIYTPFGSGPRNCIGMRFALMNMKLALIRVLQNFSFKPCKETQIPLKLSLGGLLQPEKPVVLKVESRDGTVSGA
The next data set concerns CYPs. As to the kind of experiment: CYP time-dependent inhibition. It counts as in vitro ADME, human. The settings on record: kobs lower than 200 (10^-4/min) considered no TDI inhibition.
Data set [1] can be described thus: In vitro metabolic stability, human liver microsomal intrinsic clearance. It counts as in vitro ADME. Particulars: liver microsomes, pH 7.4. The method, boiled down:
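Human liver microsomes (0.5 mg/mL) were preincubated 5 min at 37 °C with 1 μmol/L test compound in 0.1 mol/L phosphate buffer pH 7.4 with EDTA and MgCl2. NADPH started the reaction. Samples taken at 0, 5, 10 and 30 min at 37 °C were quenched with equal-volume cold acetonitrile and centrifuged. Remaining parent compound was quantified by LC–MS/MS.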
For orientation: Liver microsomes are a subcellular fraction often used to study metabolism.

Chain of FGFR1 kinase (P11362 22-822): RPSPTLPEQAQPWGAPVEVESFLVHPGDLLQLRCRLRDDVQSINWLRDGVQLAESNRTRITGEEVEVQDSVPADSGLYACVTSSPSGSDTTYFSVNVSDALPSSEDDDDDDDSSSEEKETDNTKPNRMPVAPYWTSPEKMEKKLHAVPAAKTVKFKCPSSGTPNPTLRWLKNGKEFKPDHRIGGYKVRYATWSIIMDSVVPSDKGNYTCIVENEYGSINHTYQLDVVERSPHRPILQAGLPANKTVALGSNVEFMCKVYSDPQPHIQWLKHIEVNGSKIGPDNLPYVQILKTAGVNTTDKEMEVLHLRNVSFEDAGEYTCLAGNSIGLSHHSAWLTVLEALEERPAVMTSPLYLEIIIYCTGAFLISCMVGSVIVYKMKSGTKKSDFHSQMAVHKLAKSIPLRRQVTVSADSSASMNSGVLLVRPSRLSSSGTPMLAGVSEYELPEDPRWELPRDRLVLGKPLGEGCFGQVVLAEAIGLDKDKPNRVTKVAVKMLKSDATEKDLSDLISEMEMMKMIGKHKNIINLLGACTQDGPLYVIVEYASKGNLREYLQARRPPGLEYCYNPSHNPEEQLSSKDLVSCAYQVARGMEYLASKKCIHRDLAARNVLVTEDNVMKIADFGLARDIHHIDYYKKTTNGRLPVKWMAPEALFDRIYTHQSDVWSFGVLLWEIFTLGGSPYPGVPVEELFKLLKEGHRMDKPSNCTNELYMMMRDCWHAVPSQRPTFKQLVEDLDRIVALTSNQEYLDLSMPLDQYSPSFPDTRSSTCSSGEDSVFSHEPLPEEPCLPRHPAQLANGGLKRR

Consider `COc1cc(CCc2cnc3ccn(S(=O)(=O)c4ccccc4)c3n2)cc(OC)c1` [Compound 5, 3-(3,5-Dimethoxyphenethyl)-5-(phenylsulfonyl)-5H-pyrrolo[2,3-b]pyrazine], for which the FGFR1 inhibition ratio entry at FGFR1 kinase (at 0.1 μmol/L) is “about 75%”.

Take `COc1cc(OC)c(Cl)c(CCc2cnc3ccn(S(=O)(=O)c4ccccc4)c3n2)c1Cl` [Compound 7, 3-(2,6-Dichloro-3,5-dimethoxyphenethyl)-5-(phenylsulfonyl)-5H-pyrrolo[2,3-b]pyrazine]: the IC50 at FGFR1 kinase was found to be 14 nM. In turn, `COc1cc(CCc2cnc3ccn(S(=O)(=O)c4c[nH]cn4)c3n2)cc(OC)c1` [Compound 12, 5-((1H-Imidazol-4-yl)sulfonyl)-3-(3,5-dimethoxyphenethyl)-5H-pyrrolo[2,3-b]pyrazine] yielded an inhibition at 20 min, 10 μmol/L at CYP3A4 of 96%. Further, in the data set on CYPs, the “TDI (time-dependent inhibition), CYPs affected” value was “No inhibition”. In addition, the microsomal CLint at 1 μmol/L in data set [1] came out at 38 µL/min/mg.

For the compound `COc1cc(CCc2cnc3ccn(S(=O)(=O)c4cn(C)cn4)c3n2)cc(OC)c1` [Compound 20], at CYP3A4, the inhibition at 20 min, 10 μmol/L turned out to be 88%. In data set [1], this compound yielded an intrinsic metabolic clearance (microsomal CLint) at 1 μmol/L of 212 µL/min/mg. In addition, the “FGFR1 enzymatic inhibitory activity (in words)” value on FGFR1 kinase is “single digit nanomolar activity”.

In turn, `COc1cc(OC)c(Cl)c(CCc2cnc3ccn(S(=O)(=O)c4c[nH]cn4)c3n2)c1Cl` [Compound 29] displayed an inhibition at 20 min, 10 μmol/L at CYP3A4 of 90%. Moreover, the “TDI (time-dependent inhibition), CYPs affected” value in the data set on CYPs is listed as “No inhibition”. In data set [1], this compound gave a microsomal CLint at 1 μmol/L of 50 µL/min/mg. For the same compound, on FGFR1 kinase, the “FGFR1 enzymatic inhibitory activity (in words)” value is on record as “picomolar range”.

As for `CCOc1cccc(CCc2cnc3ccn(S(=O)(=O)c4cn(C)cn4)c3n2)c1` [Compound 30, 3-(3-Ethoxyphenethyl)-5-((1-methyl-1H-imidazol-4-yl)sulfonyl)-5H-pyrrolo[2,3-b]pyrazine], on FGFR1 kinase, the “FGFR1 enzymatic inhibitory activity (in words)” value was “decreased dramatically”. On FGFR1 kinase, `COc1cc(CCc2cnc3ccn(S(=O)(=O)c4cn(C)cn4)c3n2)c(F)c(OC)c1` [Compound 32, 3-(2-Fluoro-3,5-dimethoxyphenethyl)-5-((1-methyl-1H-imidazol-4-yl)sulfonyl)-5H-pyrrolo[2,3-b]pyrazine] yielded a half-inhibitory concentration (IC50) of 0.4 nM. Regarding `COc1cc(CCc2cnc3ccn(S(=O)(=O)c4cn(CCF)cn4)c3n2)c(F)c(OC)c1` [Compound 33, 3-(2-Fluoro-3,5-dimethoxyphenethyl)-5-((1-(2-fluoroethyl)-1H-imidazol-4-yl)sulfonyl)-5H-pyrrolo[2,3-b]pyrazine], the “FGFR1 enzymatic inhibitory activity (in words)” value on FGFR1 kinase is recorded as “equipotent enzymatic activity as compound 32”.

As to `COc1cc(OC)c(F)c(/C=C/c2cnc3ccn(S(=O)(=O)c4cn(C)cn4)c3n2)c1F` [Compound 34, (E)-3-(2,6-Difluoro-3,5-dimethoxystyryl)-5-((1-methyl-1H-imidazol-4-yl)sulfonyl)-5H-pyrrolo[2,3-b]pyrazine], on FGFR1 kinase, the “FGFR1 enzymatic inhibitory activity (in words)” value is recorded as “equipotent enzymatic activity as compound 32”.
